According to ChEMBL document CHEMBL4392827, “Tryptamine derivatives disarm colistin resistance in polymyxin-resistant gram-negative bacteria” (Bioorg Med Chem, 2019):

Key:
Klebsiella pneumoniae [1] = experiment: Potentiation of colistin-induced antimicrobial activity against colistin-resistant Klebsiella pneumoniae B9 assessed as fold reduction in colistin MIC at 60 uM after 18 hrs by broth microdilution assay; assay type: functional
How it was run: (§1)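 Checkerboard-style resensitization following adapted CLSI broth microdilution. Bacteria were grown 4–6 h in CAMHB and subcultured to 5×10^5 CFU/mL. Adjuvant was added from DMSO stock and held constant while colistin was serially diluted in the dosed subculture. Plates were incubated stationary at 37°C for 18 h, then MICs were read. Fold reduction was taken relative to the colistin MIC without adjuvant.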

Klebsiella pneumoniae [2] = experiment: Toxicity in Klebsiella pneumoniae B9 after 18 hrs by broth microdilution assay; assay type: organism-based
How it was run: (§2)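 Single-agent MIC per CLSI broth microdilution. Cells from a 4–6 h culture in cation-adjusted Mueller-Hinton broth adjusted to 5 ×10^5 CFU/mL. Compound (DMSO stock) added to 200 μM top concentration and twofold serially diluted six times, with an untreated control row. Plates sealed and incubated stationary at 37°C for 18 h before MIC read.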

Acinetobacter baumannii [3] = experiment: Toxicity in Acinetobacter baumannii ATCC 17978 expressing mcr1 gene after 18 hrs by broth microdilution assay; assay type: organism-based; how it was run: as §2
Escherichia coli [4] = experiment: Toxicity in Escherichia coli ATCC 25922 after 18 hrs by broth microdilution assay; assay type: organism-based; conditions: in vitro; how it was run: as §2
Acinetobacter baumannii [5] = experiment: Toxicity in Acinetobacter baumannii 4106 after 18 hrs by broth microdilution assay; assay type: organism-based; conditions: in vitro; how it was run: as §2
Acinetobacter baumannii [6] = experiment: Potentiation of colistin-induced antimicrobial activity against colistin-resistant Acinetobacter baumannii 4106 assessed as fold reduction in colistin MIC at 60 uM after 18 hrs by broth microdilution assay; assay type: functional; how it was run: as §1
Acinetobacter baumannii [7] = experiment: Potentiation of colistin-induced antimicrobial activity against colistin-resistant Acinetobacter baumannii ATCC 17978 expressing mcr1 gene assessed as fold reduction in colistin MIC at 60 uM after 18 hrs by broth microdilution assay; assay type: functional; how it was run: as §1
Escherichia coli [8] = experiment: Potentiation of colistin-induced antimicrobial activity against colistin-resistant Escherichia coli ATCC 25922 expressing mcr1 gene assessed as fold reduction in colistin MIC at 60 uM after 18 hrs by broth microdilution assay; assay type: functional; how it was run: as §1
Escherichia coli [9] = experiment: Potentiation of colistin-induced antimicrobial activity against Escherichia coli ATCC 25922 assessed as fold reduction in colistin MIC at 60 uM after 18 hrs by broth microdilution assay; assay type: functional
How it was run: (§3)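 Bacteria grown 4–6 h in cation-adjusted Mueller-Hinton broth and diluted to 5 ×10^5 CFU/mL. Adjuvant from DMSO stock held at fixed 60 μM while colistin is twofold serially diluted in the same adjuvant-dosed broth. Plates sealed and kept stationary at 37°C for 18 h. Colistin MIC read and fold reduction taken relative to colistin alone.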

Acinetobacter baumannii [10] = experiment: Potentiation of colistin-induced antimicrobial activity against colistin-sensitive Acinetobacter baumannii 5075 assessed as fold reduction in colistin MIC at 60 uM after 18 hrs by broth microdilution assay; assay type: functional; how it was run: as §3
Klebsiella pneumoniae [11] = experiment: Potentiation of colistin-induced antimicrobial activity against colistin-resistant Klebsiella pneumoniae isolate C3 assessed as fold reduction in colistin MIC at 60 uM after 18 hrs by broth microdilution assay; assay type: functional; how it was run: as §1
Acinetobacter baumannii [12] = experiment: Potentiation of colistin-induced antimicrobial activity against colistin-resistant Acinetobacter baumannii isolate 4112 assessed as fold reduction in colistin MIC at 60 uM after 18 hrs by broth microdilution assay; assay type: functional; how it was run: as §1
Acinetobacter baumannii [13] = experiment: Potentiation of colistin-induced antimicrobial activity against colistin-resistant Acinetobacter baumannii isolate 3942 assessed as fold reduction in colistin MIC at 60 uM after 18 hrs by broth microdilution assay; assay type: functional; how it was run: as §1
Klebsiella pneumoniae [14] = experiment: Potentiation of colistin-induced antimicrobial activity against Klebsiella pneumoniae ATCC BAA-2146 expressing NDM1 gene assessed as fold reduction in colistin MIC at 60 uM after 18 hrs by broth microdilution assay; assay type: functional; how it was run: as §3
Acinetobacter baumannii [15] = experiment: Potentiation of colistin-induced antimicrobial activity against Acinetobacter baumannii ATCC 17978 assessed as fold reduction in colistin MIC at 60 uM after 18 hrs by broth microdilution assay; assay type: functional; how it was run: as §3
Acinetobacter baumannii [16] = experiment: Potentiation of colistin-induced antimicrobial activity against colistin-resistant Acinetobacter baumannii isolate 3941 assessed as fold reduction in colistin MIC at 60 uM after 18 hrs by broth microdilution assay; assay type: functional; how it was run: as §1
Klebsiella pneumoniae [17] = experiment: Potentiation of colistin-induced antimicrobial activity against colistin-resistant Klebsiella pneumoniae isolate A5 assessed as fold reduction in colistin MIC at 60 uM after 18 hrs by broth microdilution assay; assay type: functional; how it was run: as §1

Structure (SMILES) | fold change (FC) (Klebsiella pneumoniae [1]) | fold change (FC) (Acinetobacter baumannii [6]) | fold change (FC) (Acinetobacter baumannii [7]) | fold change (FC) (Escherichia coli [8]) | further results
O=C(NCCc1csc2ccccc12)c1cc(Br)c(Br)[nH]1 | 16 | 32 | 8 | 4 | MIC (Klebsiella pneumoniae [2]): > 200 µM; MIC (Acinetobacter baumannii [3]): > 200 µM; MIC (Escherichia coli [4]): > 200 µM; MIC (Acinetobacter baumannii [5]): > 200 µM
O=C(NCCc1c[nH]c2ccccc12)c1ccc(Br)o1 | 64 | 16 | 2 | 0 | 
O=C(NCCc1c[nH]c2ccccc12)c1cc(Br)c[nH]1 | 128 | 64 | 16 | 2 | 
O=C(NCCc1c[nH]c2ccccc12)c1cncc(Br)c1 | 8 | 4 | 0 | 0 | 
O=C(NCCc1c[nH]c2ccccc12)c1cc(I)c(I)[nH]1 | 2048 | 128 | 16 | 4 | fold change (FC) (Escherichia coli [9]): 2; fold change (FC) (Acinetobacter baumannii [10]): 2; fold change (FC) (Klebsiella pneumoniae [11]): 512; fold change (FC) (Acinetobacter baumannii [12]): 128; fold change (FC) (Acinetobacter baumannii [13]): 128; fold change (FC) (Klebsiella pneumoniae [14]): 2; fold change (FC) (Acinetobacter baumannii [15]): 2; fold change (FC) (Acinetobacter baumannii [16]): 128; fold change (FC) (Klebsiella pneumoniae [17]): 256
O=C(NCCc1c[nH]c2ccccc12)c1sccc1Br | 128 | 64 | 4 | 2 | 
O=C(NCCc1c[nH]c2ccccc12)c1cc(Br)c(Br)n1Cc1ccccc1 | 16 | 8 | 2 | 0 | 
O=C(NCc1c[nH]c2ccccc12)c1cc(I)c(I)[nH]1 | 0 | 0 | 0 | 0 | 
O=C(NCCc1c[nH]c2ccccc12)c1cc(I)c[nH]1 | 2048 | 64 | 16 |  | fold change (FC) (Escherichia coli [9]): 2; fold change (FC) (Acinetobacter baumannii [10]): 0; fold change (FC) (Klebsiella pneumoniae [11]): 128; fold change (FC) (Acinetobacter baumannii [12]): 32; fold change (FC) (Acinetobacter baumannii [13]): 32; fold change (FC) (Klebsiella pneumoniae [14]): 2; fold change (FC) (Acinetobacter baumannii [15]): 2; fold change (FC) (Acinetobacter baumannii [16]): 64; fold change (FC) (Klebsiella pneumoniae [17]): 32
O=C(NCCc1c[nH]c2ccccc12)c1ccc[nH]1 | 0 | 2 | 2 | 0 | 
O=C(NCCc1c[nH]c2ccccc12)c1ccc(Br)c(Br)n1 | 128 | 8 | 0 | 0 | 
O=C(NCCc1c[nH]cn1)c1cc(Br)c(Br)[nH]1 | 0 | 8 | 0 | 0 | MIC (Klebsiella pneumoniae [2]): > 200 µM; MIC (Acinetobacter baumannii [3]): > 200 µM; MIC (Escherichia coli [4]): > 200 µM; MIC (Acinetobacter baumannii [5]): > 200 µM
O=C(NCCc1ccccn1)c1cc(Br)c(Br)[nH]1 | 2 | 0 | 0 | 0 | MIC (Klebsiella pneumoniae [2]): > 200 µM; MIC (Acinetobacter baumannii [3]): > 200 µM; MIC (Escherichia coli [4]): > 200 µM; MIC (Acinetobacter baumannii [5]): > 200 µM
O=C(NCc1ccccc1)c1cc(Br)c(Br)[nH]1 | 2 | 2 | 0 | 0 | MIC (Klebsiella pneumoniae [2]): > 200 µM; MIC (Acinetobacter baumannii [3]): > 200 µM; MIC (Escherichia coli [4]): > 200 µM; MIC (Acinetobacter baumannii [5]): > 200 µM
O=C(NCCc1c[nH]c2ccccc12)c1cc(Br)c(Br)s1 | 512 | 32 | 16 | 2 | 
Cn1cc(CCNC(=O)c2cc(Br)c(Br)[nH]2)c2ccccc21 | 0 | 4 | 0 | 0 | MIC (Klebsiella pneumoniae [2]): > 200 µM; MIC (Acinetobacter baumannii [3]): > 200 µM; MIC (Escherichia coli [4]): > 200 µM; MIC (Acinetobacter baumannii [5]): > 200 µM

Structure (SMILES) | fold change (FC) (Klebsiella pneumoniae [1]) | fold change (FC) (Acinetobacter baumannii [6]) | fold change (FC) (Acinetobacter baumannii [7]) | fold change (FC) (Escherichia coli [8]) | further results
O=C(NCCc1c[nH]c2ccccc12)c1cc(Br)c(Br)o1 | 512 | 64 | 16 | 2 | 
O=C(NCCc1c[nH]c2ccccc12)c1cccc(Br)n1 | 1024 | 16 |  |  | fold change (FC) (Escherichia coli [9]): 2; fold change (FC) (Acinetobacter baumannii [10]): 0; fold change (FC) (Klebsiella pneumoniae [11]): 512; fold change (FC) (Acinetobacter baumannii [12]): 8; fold change (FC) (Acinetobacter baumannii [13]): 8; fold change (FC) (Klebsiella pneumoniae [14]): 2; fold change (FC) (Acinetobacter baumannii [15]): 2; fold change (FC) (Acinetobacter baumannii [16]): 8; fold change (FC) (Klebsiella pneumoniae [17]): 0
CCCCn1c(C(=O)NCCc2c[nH]c3ccccc23)cc(Br)c1Br | 16 | 16 | 2 | 0 | 
COc1ccc2[nH]cc(CCNC(=O)c3cc(Br)c(Br)[nH]3)c2c1 | 128 | 128 | 8 | 2 | MIC (Klebsiella pneumoniae [2]): > 200 µM; MIC (Acinetobacter baumannii [3]): > 200 µM; MIC (Escherichia coli [4]): > 200 µM; MIC (Acinetobacter baumannii [5]): > 200 µM
Cn1cc(Br)cc1C(=O)NCCc1c[nH]c2ccccc12 | 4 | 32 | 4 | 2 | 
O=C(NCCc1c[nH]c2ccccc12)c1ccccn1 | 0 | 8 | 0 | 0 | 
Cn1c(C(=O)NCCc2c[nH]c3ccccc23)cc(Br)c1Br | 256 | 32 | 16 | 2 | 
O=C(NCCc1c[nH]c2ccccc12)c1cc(Cl)c(Cl)[nH]1 | 1024 | 256 | 32 | 8 | 
O=C(NC1Cc2ccccc2C1)c1cc(Br)c(Br)[nH]1 | 0 | 8 | 0 | 0 | MIC (Klebsiella pneumoniae [2]): > 200 µM; MIC (Acinetobacter baumannii [3]): > 200 µM; MIC (Escherichia coli [4]): > 200 µM; MIC (Acinetobacter baumannii [5]): > 200 µM
O=C(NCCc1c[nH]c2ccc(O)cc12)c1cc(Br)c(Br)[nH]1 | 8 | 4 | 4 | 4 | MIC (Klebsiella pneumoniae [2]): > 200 µM; MIC (Acinetobacter baumannii [3]): > 200 µM; MIC (Escherichia coli [4]): > 200 µM; MIC (Acinetobacter baumannii [5]): > 200 µM
O=C(NCc1c[nH]c2ccccc12)c1cccc(Br)n1 | 32 | 32 | 0 | 0 | 
O=C(NCCc1c[nH]c2ccccc12)c1cc(Cl)c[nH]1 | 8 | 16 | 2 | 2 | 
Cn1cccc1C(=O)NCCc1c[nH]c2ccccc12 | 0 | 2 | 0 | 0 | 
O=C(NCCc1cn(Cc2ccccc2)c2ccccc12)c1cc(Br)c(Br)[nH]1 | 0 | 0 | 0 | 0 | MIC (Klebsiella pneumoniae [2]): > 200 µM; MIC (Acinetobacter baumannii [3]): > 200 µM; MIC (Escherichia coli [4]): > 200 µM; MIC (Acinetobacter baumannii [5]): > 200 µM
O=C(NCCc1c[nH]c2ccccc12)c1cccs1 | 0 | 8 | 0 | 0 | 
